Measurements taken from ChEMBL document CHEMBL4020708, “Studies of CDK 8/19 inhibitors: Discovery of novel and selective CDK8/19 dual inhibitors and elimination of their CYP3A4 time-dependent inhibition potential” (Bioorg Med Chem, 2017).
In brackets after ≈: the same amount, converted by molar mass. Activity calls are given as the source filed them. The calls are words filed in the database; no cut-off is given here.

Legend:
CDK8/Cyclin C = CDK8/Cyclin C (Homo sapiens, UniProt P49336); assay: Inhibition of kinase tracer 236 binding to full length N terminal GST-tagged human CDK8 (1 to 464 end residues) /CycC ( 1 to 283 end residues) expressed in baculovirus expression system after 60 min by TR-FRET assay
Chain of CDK8/Cyclin C (P49336 whole entry): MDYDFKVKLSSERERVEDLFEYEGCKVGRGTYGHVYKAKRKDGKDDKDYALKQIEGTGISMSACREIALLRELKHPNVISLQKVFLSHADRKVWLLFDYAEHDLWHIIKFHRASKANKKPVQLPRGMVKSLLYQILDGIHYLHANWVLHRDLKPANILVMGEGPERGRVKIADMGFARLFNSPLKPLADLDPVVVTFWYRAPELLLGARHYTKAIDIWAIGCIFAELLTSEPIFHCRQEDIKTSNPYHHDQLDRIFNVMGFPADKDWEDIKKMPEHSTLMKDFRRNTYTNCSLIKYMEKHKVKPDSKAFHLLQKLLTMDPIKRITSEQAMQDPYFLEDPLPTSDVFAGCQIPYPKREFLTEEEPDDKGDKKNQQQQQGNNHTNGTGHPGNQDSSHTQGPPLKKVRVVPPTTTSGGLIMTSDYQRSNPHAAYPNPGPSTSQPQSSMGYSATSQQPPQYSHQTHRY
Chain of CDK8/Cyclin C (P24863 whole entry, further chain): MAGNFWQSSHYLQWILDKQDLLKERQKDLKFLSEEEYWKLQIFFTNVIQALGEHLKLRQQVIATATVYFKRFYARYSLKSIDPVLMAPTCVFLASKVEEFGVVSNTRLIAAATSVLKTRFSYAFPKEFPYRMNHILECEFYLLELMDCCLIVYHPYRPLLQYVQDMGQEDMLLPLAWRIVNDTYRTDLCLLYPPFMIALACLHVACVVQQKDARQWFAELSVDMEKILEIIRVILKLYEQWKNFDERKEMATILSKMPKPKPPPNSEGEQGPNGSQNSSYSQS
Summary of the method: (§1)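 TR-FRET ligand displacement using 20 nM GST-CDK8/CycC or GST-CDK19/CycC, 20 nM Kinase Tracer 236 and Tb-anti-GST antibody. Buffer 25 mM HEPES, 10 mM MgCl₂, 2 mM DTT, 0.01% Tween-20. Incubated 60 min at rt.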

[1] = target: Cyclin-C/Cyclin-dependent kinase 19 (Homo sapiens, UniProt Q9BWU1); assay: Inhibition of kinase tracer 236 binding to GST-tagged CDK19/CycC (unknown origin) after 60 min by TR-FRET assay; type: protein-complex assay; summary of the method: as §1
Chain of Cyclin-C/Cyclin-dependent kinase 19 (Q9BWU1 whole entry): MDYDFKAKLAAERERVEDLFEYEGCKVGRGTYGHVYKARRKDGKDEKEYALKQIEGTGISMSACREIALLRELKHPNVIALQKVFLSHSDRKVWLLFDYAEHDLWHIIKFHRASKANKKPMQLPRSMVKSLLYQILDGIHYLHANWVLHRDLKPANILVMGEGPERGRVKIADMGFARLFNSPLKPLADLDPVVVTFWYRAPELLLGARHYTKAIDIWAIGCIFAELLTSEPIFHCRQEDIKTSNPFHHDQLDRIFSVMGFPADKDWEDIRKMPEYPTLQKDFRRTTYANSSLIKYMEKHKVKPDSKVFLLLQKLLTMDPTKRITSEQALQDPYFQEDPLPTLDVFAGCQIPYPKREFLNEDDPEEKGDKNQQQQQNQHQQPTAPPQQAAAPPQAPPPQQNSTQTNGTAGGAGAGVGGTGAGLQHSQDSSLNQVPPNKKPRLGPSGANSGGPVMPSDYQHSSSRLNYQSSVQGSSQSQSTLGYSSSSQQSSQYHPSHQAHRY
Chain of Cyclin-C/Cyclin-dependent kinase 19 (P24863 whole entry, further chain): as the sequence (P24863 whole entry, further chain) above

[2] = target: T1, Cyclin-dependent kinase 8 (Homo sapiens, UniProt P49336); assay: Inhibition of CDK8 in human SW480 cells assessed as reduction in IFN-gamma induced STAT1 phosphorylation at Ser727 residues preincubated for 2 hrs followed by IFN-gamma addition measured after 1 hr by In-cell western assay; type: cell-based
T1 sequence (P49336 whole entry): as the sequence (P49336 whole entry) above
Summary of the method: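 SW480 cells kept in L-15 with 10% FBS at 37 °C and plated at 6000 cells/well overnight. Compound applied 2 h, then 10 ng/mL IFN-γ for 1 h. Cells fixed, permeabilized and blocked, then probed overnight at 4 °C with anti-pSTAT1 Ser727. IRDye 800CW secondary plus DRAQ5 for DNA, Odyssey imaging.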

CYP3A4 = CYP3A4 (Homo sapiens, UniProt P08684); assay: Time-dependent inhibition of CYP3A4 in human liver microsomes assessed as reduction in testosterone to 6beta-hydroxytestosterone conversion by measuring remaining activity at 30 uM preincubated for 60 mins followed by testosterone addition measured after 20 mins in presence of NADPH by UPLC analysis relative to control; type: ADME; details: probe testosterone (6beta-hydroxylation), read-out: Activity
Chain of CYP3A4 (P08684 whole entry): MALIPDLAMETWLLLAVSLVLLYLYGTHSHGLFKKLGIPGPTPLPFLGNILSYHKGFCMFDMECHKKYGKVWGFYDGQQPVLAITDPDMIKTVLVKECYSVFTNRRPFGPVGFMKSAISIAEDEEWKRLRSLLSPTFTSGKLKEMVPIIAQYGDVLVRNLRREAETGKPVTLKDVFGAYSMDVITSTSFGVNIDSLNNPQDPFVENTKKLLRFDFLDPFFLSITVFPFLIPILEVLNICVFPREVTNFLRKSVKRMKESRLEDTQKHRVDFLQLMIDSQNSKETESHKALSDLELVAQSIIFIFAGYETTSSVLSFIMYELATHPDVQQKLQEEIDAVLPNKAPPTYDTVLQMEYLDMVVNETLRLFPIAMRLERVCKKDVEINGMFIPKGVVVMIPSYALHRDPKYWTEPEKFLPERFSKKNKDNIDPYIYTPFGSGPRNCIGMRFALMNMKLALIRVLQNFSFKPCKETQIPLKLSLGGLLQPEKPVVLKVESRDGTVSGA
Summary of the method: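 Compound at 30 μM preincubated with human liver microsomes in phosphate buffer pH 7.4 at 37 °C for 0 or 60 min with an NADPH-generating system. Testosterone then added for 20 min, and 6β-hydroxytestosterone measured by UPLC. Activity expressed as % of DMSO control; % remaining taken after 60 min preincubation.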

[3] = Total clearance in mouse at 1 mg/kg, po administered as cassette dose measured up to 8 hrs by LC/MS/MS analysis; type: ADME, organism-based; details: in vivo
[4] = Cmax in mouse at 1 mg/kg, po administered as cassette dose measured up to 8 hrs by LC/MS/MS analysis; type: ADME, organism-based; design: dose 1 mg/kg, route oral; details: in vivo
Summary of the method: (§2)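 Cassette dosing to non-fasted mice, 1 mg/kg po (0–8 h). Plasma obtained from blood by centrifugation, deproteinized with acetonitrile, centrifuged, and the supernatant analysed by LC/MS/MS.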

[5] = AUC (0 to 8 hrs) in mouse at 1 mg/kg, po administered as cassette dose by LC/MS/MS analysis; type: ADME, organism-based; design: time < 8 hr, dose 1 mg/kg, route oral; details: in vivo; summary of the method: as §2
[6] = MRT in mouse at 1 mg/kg, po administered as cassette dose measured up to 8 hrs by LC/MS/MS analysis; type: ADME, organism-based; details: in vivo; summary of the method: as §2
[7] = Oral bioavailability in mouse at 1 mg/kg administered as cassette dose measured up to 8 hrs by LC/MS/MS analysis; type: ADME, organism-based; details: in vivo
Summary of the method: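 Bioavailability from mouse cassette dosing, 0.1 mg/kg iv and 1 mg/kg po, non-fasted animals. Plasma was deproteinized with acetonitrile and compound quantified by LC/MS/MS.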

Liver [8] = assay: Intrinsic clearance in human liver microsomes at 1 umol/L after 15 to 30 mins in presence of NADPH by LC/MS/MS analysis; type: ADME, microsome; details: 1 µM
Summary of the method: (§3)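 Human or mouse liver microsomes at 0.2 mg/mL protein in 50 mmol/L phosphate buffer pH 7.4 with 1 μmol/L compound. Reaction started with an NADPH-generating system and stopped at 15 and 30 min with acetonitrile. LC/MS/MS readout. Intrinsic clearance taken as initial metabolic velocity (slope of concentration-time) divided by compound concentration.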

Liver [9] = assay: Intrinsic clearance in mouse liver microsomes at 1 umol/L after 15 to 30 mins in presence of NADPH by LC/MS/MS analysis; type: ADME, microsome; details: 1 µM; summary of the method: as §3
[10] = Solubility of the compound at pH 6.8; type: physicochemical; details: buffer
Summary of the method: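 Compound added from DMSO solution to JP 2nd disintegration fluid (pH 6.8) and incubated. Precipitate removed by filtration, and filtrate concentration measured by plate reader or HPLC.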

Plasma [11] = assay: Drug metabolism in mouse plasma assessed as formation of (E)-3-(4-(1H-pyrazol-4-yl)pyridin-3-yl)-N-(4-(morpholinomethyl)phenyl)acrylamide at 1 mg/kg, po administered as cassette dose measured up to 8 hrs by LC/MS/MS analysis; type: ADME, organism-based; details: in vivo; summary of the method: as §2
Plasma [12] = assay: Drug metabolism in mouse plasma assessed as formation of (E)-4-(1-methyl-1H-pyrazol-4-yl)-3-(3-(4-(morpholinomethyl)phenylamino)-3-oxoprop-1-enyl)pyridine 1-oxide at 1 mg/kg, po administered as cassette dose measured up to 8 hrs by LC/MS/MS analysis; type: ADME, organism-based; details: in vivo; summary of the method: as §2
Plasma [13] = assay: Drug metabolism in mouse plasma assessed as formation of (E)-3-(4-(1-methyl-1H-pyrazol-4-yl)pyridin-3-yl)-N-(4-((3-oxomorpholino)methyl)phenyl)acrylamide at 1 mg/kg, po administered as cassette dose measured up to 8 hrs by LC/MS/MS analysis; type: ADME, organism-based; details: in vivo; summary of the method: as §2
Plasma [14] = assay: Drug metabolism in mouse plasma assessed as formation of (E)-N-(4-((2-hydroxyethylamino)methyl)phenyl)-3-(4-(1-methyl-1H-pyrazol-4-yl)pyridin-3-yl)acrylamide at 1 mg/kg, po administered as cassette dose measured up to 8 hrs by LC/MS/MS analysis; type: ADME, organism-based; details: in vivo; summary of the method: as §2
[15] = target: T1, Cyclin-dependent kinase 8; assay: Inhibition of CDK8 in human SW480 cells assessed as reduction in STAT1 phosphorylation at Ser727 residues up to 30 nM after 1 day by Western blot method; type: cell-based
Summary of the method: (§4)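 Cell pellets were lysed in 62.5 mM Tris-Cl (pH 7.5), 1% SDS and 5% glycerol, then boiled at 95 °C for 5 min. 5 ug total protein was run on SDS-polyacrylamide gels, transferred and probed for total STAT1 and phospho-STAT1 Ser727. Detection used HRP-conjugated secondary antibodies and ECL plus chemiluminescence.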

RPMI-8226 [16] = assay: Antiproliferative activity against human RPMI8226 cells after 168 hrs by Celltiter-Glo luminescent assay; type: functional; details: RPMI-8226, 168 h
Summary of the method: (§5)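 Cells seeded at 5×10^2 per well. Compound added 24 h later at an appropriate concentration and incubated 168 h. Viability read by CellTiter-Glo luminescence after 20 min. Nuclear count by CyQuant Direct fluorescence after 1 h.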

EOL1 = assay: Antiproliferative activity against human EOL-1 cells after 168 hrs by Celltiter-Glo luminescent assay; type: functional; details: EOL1, 168 h; summary of the method: as §5
RPMI-8226 [17] = assay: Antitumor activity against human RPMI8226 cells xenografted in C.B17/Icr-scid/scid Jcl mouse assessed as tumor growth at 15 mg/kg, po bid after 2 weeks relative to control; type: functional
Summary of the method: (§6)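 Female C.B17/Icr-scid/scid Jcl mice, five weeks old, implanted sc in one flank with 1×10^7 RPMI-8226 cells in HBSS:Matrigel 1:1. When tumors reached about 80–140 mm³, dosed po b.i.d. at 15 or 30 mg/kg for 14 days. Caliper volume (0.5×length×width²) and body weight measured twice weekly. Tumor growth expressed as T/C vs vehicle. Mean ± se.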

RPMI-8226 [18] = assay: Antitumor activity against human RPMI8226 cells xenografted in C.B17/Icr-scid/scid Jcl mouse assessed as tumor growth at 30 mg/kg, po bid after 2 weeks relative to control; type: functional; summary of the method: as §6
Mus musculus [19] = assay: Toxicity in C.B17/Icr-scid/scid Jcl mouse xenografted with human RPMI8226 cells assessed as change in body weight at 15 mg/kg, po bid after 2 weeks; type: organism-based; details: in vivo, 336 h; summary of the method: as §6
Mus musculus [20] = assay: Toxicity in C.B17/Icr-scid/scid Jcl mouse xenografted with human RPMI8226 cells assessed as change in body weight at 30 mg/kg, po bid after 2 weeks relative to control; type: organism-based; details: in vivo, 336 h; summary of the method: as §6
Mus musculus [21] = assay: In vivo inhibition of STAT1 phosphorylation at Ser727 residues in C.B17/Icr-scid/scid Jcl mouse xenografted with human RPMI8226 cells at 15 to 30 mg/kg, po bid treated for 2 weeks measured over 2 to 8 hrs post dose by Western blot analysis; type: functional, organism-based
Summary of the method: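 Xenografted mice dosed po b.i.d. at 15 or 30 mg/kg for 2 weeks, sampled 2 h and 8 h post-dose on the final day. Samples lysed in Tris-SDS-glycerol buffer and boiled 95 °C for 5 min. 5 ug protein run on SDS-PAGE and blotted for STAT1 and phospho-STAT1 Ser727. HRP secondary with ECL detection.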

[22] = target: T1, Cyclin-dependent kinase 8; assay: Inhibition of CDK8 in human EOL1 cells assessed as reduction in STAT1 phosphorylation at Ser727 residues up to 30 nM after 1 day by Western blot method; type: cell-based; summary of the method: as §4
[23] = target: T1, Cyclin-dependent kinase 8; assay: Inhibition of CDK8 in human RPMI8226 cells assessed as reduction in STAT1 phosphorylation at Ser727 residues up to 30 nM after 1 day by Western blot method; type: cell-based; summary of the method: as §4

IC50 (CDK8/Cyclin C)	EC50 [2]	activity at 20 min, 30 µM (CYP3A4)	Cmax [4]	AUC(0-t) at 8 h [5]	MRT [6]	bioavailability [7]	microsomal intrinsic clearance (Liver [8])	intrinsic clearance (Liver [9])	solubility [10]	Structure (SMILES)	further results
6.5 nM	13 nM	81%	47.5 ng/mL	76.9 ng·h/mL	1.5 h	21.9%	22 µL/min/mg	77 µL/min/mg	68 µg/mL (≈ 169 µM)	Cn1cc(-c2ccncc2/C=C/C(=O)Nc2ccc(CN3CCOCC3)cc2)cn1	IC50 [1]: 15 nM; CL/F [3]: 49.5 mL/min/kg; Drug metabolism (Plasma [11]): Metabolite_Detected; Drug metabolism (Plasma [12]): Metabolite_Detected; Drug metabolism (Plasma [13]): Metabolite_Detected; Drug metabolism (Plasma [14]): Metabolite_Detected
2.5 nM	8.4 nM	99%	321 ng/mL	370 ng·h/mL	1.6 h	22.5%	15 µL/min/mg	97 µL/min/mg	30 µg/mL (≈ 68.9 µM)	O=C(/C=C/c1cnccc1-c1cnn(C2CC2)c1)Nc1ccc(CN2CC(F)(F)C2)cc1	inhibition [15]: Active; GI50 (RPMI-8226 [16]): 21 nM; GI50 (EOL1): 6.5 nM; T/C (RPMI-8226 [17]): 29%; T/C (RPMI-8226 [18]): -2%; Activity (Mus musculus [19]): Non-Toxic; Activity (Mus musculus [20]): 12%; inhibition (Mus musculus [21]): Active; inhibition [22]: Active; inhibition [23]: Active
